In ChEMBL document CHEMBL4680165, “β-Lactams with antiproliferative and antiapoptotic activity in breast and chemoresistant colon cancer cells” (Eur J Med Chem, 2020):
The source made the active and inactive calls. The rule behind the calls is not given here.

Legend:
HT-29 [1] = test: Antiangiogenic activity in human HT29 cells assessed as reduction in VEGF secretion at 5 uM after 24 hrs by ELISA; format: functional, cell-based
How it was run: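 HT-29 cells at 5 x 10^4 per well, cultured 24 h and then exposed to 5 µM compound. Conditioned medium collected on ice and stored at -80 °C. Cytokines and angiogenic, vascular-injury and chemokine factors measured by multiplex panels with overnight supernatant incubation (Angiogenesis Panel 1 and Vascular Injury Panel 2 same day). Medium undiluted except 1:4 for Vascular Injury Panel 2. Secretion normalised to lysate protein by BCA.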

MCF7 = test: Induction of apoptosis in human MCF7 cells assessed as downregulation of Mcl-1 expression level measured after 72 hrs by Western blot analysis; format: functional, cell-based; conditions: dose 0.05-0.5 µM
How it was run: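 MCF-7 cells (1 × 10^5 per flask) were treated at 0.05, 0.1 and 0.5 µM for 48 and 72 h; vehicle was 0.1% v/v ethanol. Lysis was in RIPA buffer with protease and phosphatase inhibitors. Equal protein (BCA) was run on 12% SDS-PAGE and blotted for Mcl-1, Bcl-2 and survivin, with GAPDH as loading control and ECL detection. Three independent experiments.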

HT-29 [2] = test: Induction of apoptosis in human HT29 cells assessed as cell apoptosis at 1 uM after 72 hrs by Annexin V-FITC and propidium iodide staining based flow cytometry; format: functional
How it was run: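 HT-29 cells were treated at 1 µM for 24, 48 and 72 h against an untreated control. Cells were stained with Annexin V in binding buffer (HEPES pH 7.4, NaCl, CaCl2) for 30 min on ice in the dark, washed, resuspended in PI-containing buffer and read at once by flow cytometry. Quadrants: early apoptotic, late apoptotic, necrotic (Annexin V−/PI+).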

HT-29 [3] = test: Cell cycle arrest in human HT-29 cells assessed as accumulation at sub-G1 phase at 1 uM measured after 48 hrs by PI staining based flow cytometry analysis (reference value: 2.5 %); format: functional
How it was run: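 Cells (1 × 10^5/well) were treated at 1 µM for 24, 48 and 72 h; vehicle was 0.1% v/v ethanol. Cells were trypsinised, fixed in ice-cold 70% ethanol overnight at −20 °C, then stained with PI (50 µg/mL) plus DNase-free RNase A (50 µg/mL) at 37 °C for 30 min. DNA content of 10,000 cells per group was read by flow cytometry at 488 nm.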

Tubulin (Homo sapiens) = Tubulin (Homo sapiens) (UniProt P68371+Q9H4B7+P0DPH7+P68366+Q13509+Q71U36+P04350+Q3ZCM7+P07437+P68363+Q9BQE3+Q6PEY2+Q13885+Q9BVA1+Q9BUF5); test: Binding affinity to tubulin in human MCF7 cells assessed as inhibition of tubulin-EBI adduct formation preincubated for 2 hrs followed by EBI addition and measured after 1.5 hrs by Western blotting analysis; format: cell-based; conditions: time 3.5 hrs
How it was run: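 MCF-7 cells (5 × 10^4/well) were incubated overnight, then given vehicle (0.1% v/v ethanol) or compound at 10 µM for 2 h. Selected wells then received EBI (100 µM) for 1.5 h. Cells were washed in ice-cold PBS, lysed in Laemmli buffer and run on SDS-PAGE. Blots were probed for β-tubulin and the β-tubulin–EBI adduct, with GAPDH as loading control. Three independent experiments.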

- Activity (Tubulin (Homo sapiens)): Active
Compound: COc1ccc([C@H]2[C@H](O)C(=O)N2c2cc(OC)c(OC)c(OC)c2)cc1F
- Activity (HT-29 [1]): inactive
- Activity (MCF7): Dose-dependent effect
- Activity (HT-29 [2]): 2%
- Activity (HT-29 [3]): 11%
